# Experimental data taken from ChEMBL document CHEMBL1811814, “Synthesis and evaluation of indole, pyrazole, chromone and pyrimidine based conjugates for tumor growth inhibitory activities--development of highly efficacious cytotoxic agents” (Eur J Med Chem, 2010).
# Tests used:
# Format in all cases: functional
# Design in all cases: scale not given: the % may be the effect or the level left
# CCRF-CEM = assay: Growth inhibition of human CCRF-CEM cells assessed tumor cell growth at 10^-5 M
# Outline: (§1)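 NCI 60-human-tumor-cell-line panel screen. Each compound was tested at a single concentration of 10^-5 M, and percent growth of tumor cells was recorded for each cell line. Growth inhibition was expressed from these percent-growth values.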
# HL-60(TB) = assay: Growth inhibition of human HL-60(TB) cells assessed tumor cell growth at 10^-5 M
# Outline: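 HL-60(TB), part of the 60-line panel, tested at a single concentration of 10^-5 M. The read-out is percent tumor cell growth relative to untreated growth.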
# K562 = assay: Growth inhibition of human K562 cells assessed tumor cell growth at 10^-5 M; outline: as §1
# MOLT-4 = assay: Growth inhibition of human MOLT4 cells assessed tumor cell growth at 10^-5 M; outline: as §1
# [1] = Growth inhibition of human […] cells assessed tumor cell growth at 10^-5 M; outline: as §1
# SR = assay: Growth inhibition of human SR cells assessed tumor cell growth at 10^-5 M
# Outline: (§2)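 Single-dose screen at 10^-5 M across the 60 human tumor cell line panel, run to NCI standards. The value is the percent growth of each cell line in the presence of compound. Compounds active at this dose moved on to five-concentration testing (10^-4 to 10^-8 M).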
# A549 = assay: Growth inhibition of human A549 cells assessed tumor cell growth at 10^-5 M; outline: as §1
# EKVX = assay: Growth inhibition of human EKVX cells assessed tumor cell growth at 10^-5 M; outline: as §1
# HOP-62 = assay: Growth inhibition of human HOP62 cells assessed tumor cell growth at 10^-5 M; outline: as §1
# HOP-92 = assay: Growth inhibition of human HOP92 cells assessed tumor cell growth at 10^-5 M; outline: as §1
# NCI-H226 = assay: Growth inhibition of human NCI-H226 cells assessed tumor cell growth at 10^-5 M; outline: as §1
# NCI-H23 = assay: Growth inhibition of human NCI-H23 cells assessed tumor cell growth at 10^-5 M; outline: as §1
# NCI-H322M = assay: Growth inhibition of human NCI-H322M cells assessed tumor cell growth at 10^-5 M; outline: as §1
# NCI-H460 = assay: Growth inhibition of human NCI-H460 cells assessed tumor cell growth at 10^-5 M; outline: as §1
# NCI-H522 = assay: Growth inhibition of human NCI-H522 cells assessed tumor cell growth at 10^-5 M; outline: as §1
# COLO 205 = assay: Growth inhibition of human COLO205 cells assessed tumor cell growth at 10^-5 M; outline: as §1
# HCC 2998 = assay: Growth inhibition of human HCC2998 cells assessed tumor cell growth at 10^-5 M; outline: as §1
# HCT-116 = assay: Growth inhibition of human HCT116 cells assessed tumor cell growth at 10^-5 M; outline: as §1
# HCT-15 = assay: Growth inhibition of human HCT15 cells assessed tumor cell growth at 10^-5 M; outline: as §1
# HT-29 = assay: Growth inhibition of human HT-29 cells assessed tumor cell growth at 10^-5 M; outline: as §1
# KM12 = assay: Growth inhibition of human KM12 cells assessed tumor cell growth at 10^-5 M; outline: as §1
# SW-620 = assay: Growth inhibition of human SW620 cells assessed tumor cell growth at 10^-5 M; outline: as §2
# SF-268 = assay: Growth inhibition of human SF268 cells assessed tumor cell growth at 10^-5 M; outline: as §1
# SF-295 = assay: Growth inhibition of human SF295 cells assessed tumor cell growth at 10^-5 M; outline: as §1
# SF-539 = assay: Growth inhibition of human SF539 cells assessed tumor cell growth at 10^-5 M; outline: as §1
# SNB-19 = assay: Growth inhibition of human SNB19 cells assessed tumor cell growth at 10^-5 M; outline: as §2
# SNB-75 = assay: Growth inhibition of human SNB75 cells assessed tumor cell growth at 10^-5 M; outline: as §2
# U-251 = assay: Growth inhibition of human U251 cells assessed tumor cell growth at 10^-5 M; outline: as §2
# LOX IMVI = assay: Growth inhibition of human LOXIMVI cells assessed tumor cell growth at 10^-5 M; outline: as §1
# Malme-3M = assay: Growth inhibition of human MALME-3M cells assessed tumor cell growth at 10^-5 M; outline: as §1
# M14 = assay: Growth inhibition of human M14 cells assessed tumor cell growth at 10^-5 M; outline: as §1
# MDA-MB-435 = assay: Growth inhibition of human MDA-MB-435 cells assessed tumor cell growth at 10^-5 M; outline: as §1
# SK-MEL-2 = assay: Growth inhibition of human SK-MEL-2 cells assessed tumor cell growth at 10^-5 M; outline: as §1
# SK-MEL-28 = assay: Growth inhibition of human SK-MEL-28 cells assessed tumor cell growth at 10^-5 M; outline: as §1
# SK-MEL-5 = assay: Growth inhibition of human SK-MEL-5 cells assessed tumor cell growth at 10^-5 M; outline: as §1
# UACC-257 = assay: Growth inhibition of human UACC257 cells assessed tumor cell growth at 10^-5 M; outline: as §2
# UACC-62 = assay: Growth inhibition of human UACC62 cells assessed tumor cell growth at 10^-5 M; outline: as §2
# IGROV-1 = assay: Growth inhibition of human IGROV1 cells assessed tumor cell growth at 10^-5 M; outline: as §1
# OVCAR-3 = assay: Growth inhibition of human OVCAR3 cells assessed tumor cell growth at 10^-5 M; outline: as §1
# OVCAR-4 = assay: Growth inhibition of human OVCAR4 cells assessed tumor cell growth at 10^-5 M; outline: as §1
# OVCAR-5 = assay: Growth inhibition of human OVCAR5 cells assessed tumor cell growth at 10^-5 M; outline: as §1
# OVCAR-8 = assay: Growth inhibition of human OVCAR8 cells assessed tumor cell growth at 10^-5 M; outline: as §1
# NCI/ADR-RES = assay: Growth inhibition of human NCI/ADR-RES cells assessed tumor cell growth at 10^-5 M; outline: as §1
# SK-OV-3 = assay: Growth inhibition of human SKOV3 cells assessed tumor cell growth at 10^-5 M; outline: as §1
# 786-0 = assay: Growth inhibition of human 786-0 cells assessed tumor cell growth at 10^-5 M; outline: as §1
# A498 = assay: Growth inhibition of human A498 cells assessed tumor cell growth at 10^-5 M; outline: as §1
# ACHN = assay: Growth inhibition of human ACHN cells assessed tumor cell growth at 10^-5 M; outline: as §1
# CAKI-1 = assay: Growth inhibition of human Caki1 cells assessed tumor cell growth at 10^-5 M; outline: as §1
# RXF 393 = assay: Growth inhibition of human RXF393 cells assessed tumor cell growth at 10^-5 M; outline: as §1
# SN12C = assay: Growth inhibition of human SN12C cells assessed tumor cell growth at 10^-5 M; outline: as §1
# TK-10 = assay: Growth inhibition of human TK10 cells assessed tumor cell growth at 10^-5 M; outline: as §2
# UO-31 = assay: Growth inhibition of human UO31 cells assessed tumor cell growth at 10^-5 M; outline: as §2
# PC-3 = assay: Growth inhibition of human PC3 cells assessed tumor cell growth at 10^-5 M; outline: as §1
# DU-145 = assay: Growth inhibition of human DU145 cells assessed tumor cell growth at 10^-5 M; outline: as §1
# MCF7 = assay: Growth inhibition of human MCF7 cells assessed tumor cell growth at 10^-5 M; outline: as §1
# MDA-MB-231 = assay: Growth inhibition of human MDA-MB-231 cells assessed tumor cell growth at 10^-5 M; outline: as §1
# [2] = Growth inhibition of human Hs 578T cells assessed tumor cell growth at 10^-5 M; outline: as §1
# BT-549 = assay: Growth inhibition of human BT549 cells assessed tumor cell growth at 10^-5 M; outline: as §1
# T47D = assay: Growth inhibition of human T47D cells assessed tumor cell growth at 10^-5 M; outline: as §2
# MDA-MB-468 = assay: Growth inhibition of human MDA-MB-468 cells assessed tumor cell growth at 10^-5 M; outline: as §1
smiles,measurement,setting,value
CC1=NN(c2cccc(Cl)c2)C(=O)/C1=C\c1cn(C(=O)c2ccc(Cl)cc2)c2ccccc12,Activity,CCRF-CEM,118.43%
same,Activity,HL-60(TB),117.42%
same,Activity,K562,107.93%
same,Activity,MOLT-4,99.47%
same,Activity,[1],97.03%
same,Activity,SR,96.12%
same,Activity,A549,96.27%
same,Activity,EKVX,79.35%
same,Activity,HOP-62,94.61%
same,Activity,HOP-92,99.69%
same,Activity,NCI-H226,86.8%
same,Activity,NCI-H23,91.24%
same,Activity,NCI-H322M,109.45%
same,Activity,NCI-H460,109.18%
same,Activity,NCI-H522,100.77%
same,Activity,COLO 205,113.51%
same,Activity,HCC 2998,108.88%
same,Activity,HCT-116,100.16%
same,Activity,HCT-15,91.41%
same,Activity,HT-29,101.17%
same,Activity,KM12,93.09%
same,Activity,SW-620,99.26%
same,Activity,SF-268,98.24%
same,Activity,SF-295,102.34%
same,Activity,SF-539,97.75%
same,Activity,SNB-19,99.84%
same,Activity,SNB-75,80.97%
same,Activity,U-251,94.02%
same,Activity,LOX IMVI,90.49%
same,Activity,Malme-3M,101.23%
same,Activity,M14,96.55%
same,Activity,MDA-MB-435,120.68%
same,Activity,SK-MEL-2,105.09%
same,Activity,SK-MEL-28,112.94%
same,Activity,SK-MEL-5,90.74%
same,Activity,UACC-257,105.58%
same,Activity,UACC-62,90.62%
same,Activity,IGROV-1,75.7%
same,Activity,OVCAR-3,97.57%
same,Activity,OVCAR-4,99.58%
same,Activity,OVCAR-5,97.61%
same,Activity,OVCAR-8,98.63%
same,Activity,NCI/ADR-RES,107.61%
same,Activity,SK-OV-3,91.35%
same,Activity,786-0,104.1%
same,Activity,A498,123.09%
same,Activity,ACHN,88.25%
same,Activity,CAKI-1,92.37%
same,Activity,RXF 393,94.47%
same,Activity,SN12C,92.22%
same,Activity,TK-10,167.41%
same,Activity,UO-31,76.43%
same,Activity,PC-3,95.29%
same,Activity,DU-145,104.66%
same,Activity,MCF7,87.82%
same,Activity,MDA-MB-231,87.79%
same,Activity,[2],92.29%
same,Activity,BT-549,95.84%
same,Activity,T47D,79.84%
same,Activity,MDA-MB-468,103.55%
